Source: ChEMBL document CHEMBL1122641, “Synthesis and pharmacological activity of some 9-substituted delta 8-tetrahydrocannabinol analogues” (1984)

What was measured:
Type in all cases: functional
Mus musculus [1] = assay: Evaluation of hypothermia (after 1h) resulting from iv administration of compound at dose 10 mg/kg
Summary of the method: (§1)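 Male ICR mice (22-30 g), housed in the laboratory 24 h before treatment; ambient 21-24 °C recorded. Rectal temperature was taken by thermistor probe (inserted 25 mm) just before iv injection of vehicle or drug (0.1 mL/10 g), then at 10-min intervals to 60 min. Value is the pre-injection minus 60-min temperature difference. At least six mice per dose.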

Mus musculus [2] = assay: Evaluation of hypothermia (after 1h) resulting from iv administration of compound at dose 5 mg/kg; summary of the method: as §1
Mus musculus [3] = assay: Evaluation of hypothermia (after 1h) resulting from iv administration of compound at dose 20 mg/kg; summary of the method: as §1
Mus musculus [4] = assay: Evaluation of spontaneous activity administered by iv route in mice
Summary of the method: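 Male ICR mice (22-30 g), housed 24 h before treatment. Given vehicle or drug iv (0.1 mL/10 g), then immediately placed singly in photocell activity chambers; beam interruptions counted for 10 min. Counts expressed as percent of vehicle control. ED50 (mg/kg) with 95% confidence limits by Litchfield-Wilcoxon method. At least six mice per dose.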

Mus musculus [5] = assay: Evaluation of hypothermia (after 1h) resulting from iv administration of compound at dose 30 mg/kg; summary of the method: as §1
Mus musculus [6] = assay: Evaluation of hypothermia (after 1h) resulting from iv administration of compound at dose 40 mg/kg; summary of the method: as §1
Mus musculus [7] = assay: Evaluation of hypothermia (after 1h) resulting from iv administration of compound at dose 60 mg/kg; summary of the method: as §1
Mus musculus [8] = assay: Evaluation of hypothermia (after 1h) resulting from iv administration of compound at dose 100 mg/kg; summary of the method: as §1

SMILES	Hypothermic effect (Mus musculus [1])	Hypothermic effect (Mus musculus [2])	Hypothermic effect (Mus musculus [3])	ED50 (Mus musculus [4]) [mg/kg]	Hypothermic effect (Mus musculus [5])	Hypothermic effect (Mus musculus [6])	Hypothermic effect (Mus musculus [7])	Hypothermic effect (Mus musculus [8])
CCCCCc1cc(O)c2c(c1)OC(C)(C)[C@@H]1CC=C(C)CC21 (stereo partly drawn)	1	0.9	3.4	7.1	–	–	–	–
CCCCCc1cc(O)c2c(c1)OC(C)(C)[C@@H]1CC=C(C(C)O)CC21 (stereo partly drawn)	–	–	0	27	0.8	1.3	–	–
CCCCCc1cc(O)c2c(c1)OC(C)(C)[C@@H]1CC=C(CCCC)CC21 (stereo partly drawn)	0.3	–	–	32	4.3	–	5	–
CCCCCc1cc(O)c2c(c1)OC(C)(C)[C@@H]1CC=C(C(O)CC)CC21 (stereo partly drawn)	0.4	–	–	39	-0.2	–	1.3	–
CCCCCc1cc(O)c2c(c1)OC(C)(C)[C@@H]1CC=C(C(C)C)CC21 (stereo partly drawn)	–	–	1.2	26	0.8	–	1.3	–
CCCCCc1cc(O)c2c(c1)OC(C)(C)[C@@H]1CC=C(c3ccccc3)CC21 (stereo partly drawn)	–	–	–	67	1.6	–	0.3	2.2
CCCCCc1cc(O)c2c(c1)OC(C)(C)[C@@H]1CC=C(CCc3ccccc3)CC21 (stereo partly drawn)	–	–	–	43	0.3	0.3	0.9	–
CCCCCc1cc(O)c2c(c1)OC(C)(C)[C@@H]1CC=C(Cc3ccccc3)CC21 (stereo partly drawn)	1.3	–	0.9	32	1.1	–	1.5	–
